The structures appear in SMILES notation.

The term Ki denotes the dissociation constant of the complex between target and ligand, obtained from inhibition or displacement. Lower therefore signals tighter binding. One may read the logD as the decadic logarithm of the distribution of all forms, ionised or not, between an organic phase and buffer at a given pH. For orientation: Kp means the ratio of the level in a tissue or fluid to that in plasma or blood.

For data set [1], the target named is T1, Sigma non-opioid intracellular receptor 1 (Homo sapiens, UniProt Q99720). Kind of data set: Binding affinity to human brain sigma1 receptor.
Data set [2] can be described thus: Displacement of [3H]-1,3-di-o-tolylguanidine from rat liver sigma2 receptor by competitive binding assay. In outline: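 Rat liver homogenate as the σ2 source, with [3H]DTG as radioligand plus 10 μM dextrallorphan to mask σ1 sites, in a competition format. Ki values are mean ± SD of three experiments, each run in triplicate.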
A short description of data set [3]: Lipophilicity, log D of the compound at pH 7.4. Format: physicochemical. The settings on record: buffer. In a few lines: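 Shake flask: radiotracer (370 kBq) in 3 mL 1-octanol plus 3 mL 0.05 M sodium phosphate buffer pH 7.4, vortexed 3 min at room temperature, then centrifuged. Both phases were gamma-counted and log D = log(cpm/mL octanol ÷ cpm/mL buffer). The octanol layer was repartitioned until values were consistent. Triplicate, repeated three times.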

Data set [4] concerns Brain. Kind of data set: Biodistribution in iv dosed CD1 mouse brain after 15 mins by PET imaging analysis. Format: ADME, organism-based. The note with it: in vivo, 0.25 h.
Data set [5] is filed under the species Homo sapiens. Kind of data set: Selectivity ratio of Ki for human sigma2 receptor to human sigma1 receptor.
In data set [6] the test system is Liver microsomes. Kind of data set: Metabolic stability in rat liver microsomes assessed as retention time by UPLC-MS analysis in presence of beta-NADP. Format: ADME, Microsome. In outline:
(§1)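 Rat liver microsomes (2 mg protein/mL) with 100 μM compound and an NADPH-generating system (2 mM β-NADPH, 20 mM glucose 6-phosphate, 2 U G6PDH, 12 mM MgCl₂) in 0.05 M Tris-HCl pH 7.4. Preincubated 3 min, then run 30 min at 37 °C and stopped with ice-cold methanol. Supernatant analysed by UPLC-ESI(+)-MS against compound-free blanks.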

Data set [7] in a line: Ratio of drug uptake from […] mouse brain to blood after 120 mins. It counts as ADME, tissue-based. The note with it: brain and blood. In a few lines:
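Male ICR mice (n = 5 per time point) received [18F]tracer (370 kBq, 0.1 mL saline) iv and were decapitated at 2, 30, 60 and 120 min. Brain and blood were weighed and gamma-counted, decay-corrected and expressed as %ID/g against diluted injectate. The brain/blood ratio was taken from these %ID/g values.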

The test system of data set [8] is Brain. Kind of data set: Biodistribution in mouse brain after 60 mins in presence of haloperidol relative to control. Format: ADME, organism-based. The note with it: in vivo, 1 h. In a few lines:
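Male ICR mice (n = 5 per group) got saline (0.1 mL) or haloperidol (0.1 mL, 1.0 mg/kg) via tail vein 5 min before iv [18F]tracer (370 kBq, 0.1 mL, saline). Killed by decapitation at 60 min. Brain was weighed and gamma-counted with decay correction, giving %ID/g against diluted injectate. Control vs blocking compared by two-tailed independent Student's t test.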

In data set [9] the test system is Brain. Kind of data set: Biodistribution in mouse brain after 5 mins by PET imaging analysis. It counts as ADME, organism-based. The note with it: in vivo.
For data set [10], the target named is Sigma non-opioid intracellular receptor 1 (Rattus norvegicus, UniProt Q9R0C9). Kind of data set: Displacement of (+)-[3H]pentazocine from rat brain sigma1 receptor by competitive binding assay.
The species entered for data set [11] is Rattus norvegicus. Kind of data set: Selectivity ratio of Ki for rat liver sigma2 receptor to rat brain sigma1 receptor. In a few lines: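 Competition binding used rat brain homogenates for σ1 with (+)-[³H]pentazocine. Rat liver homogenates were used for σ2 with [³H]DTG, in the presence of 10 μM dextrallorphan to mask σ1 sites. Ki values are means ± SD of three experiments, each in triplicate. Selectivity is Ki(σ2)/Ki(σ1).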

The nature of data set [12]: Binding affinity to sigma2 receptor (unknown origin). On the set-up: species or system Homo sapiens.
The target of data set [13] is T1, Sigma non-opioid intracellular receptor 1. The experiment in a line: Binding affinity to sigma1 receptor (unknown origin). In a few lines: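 Radioligand competition binding on rat brain homogenates using (+)-[³H]pentazocine as the competing radioligand. Ki values are means ± SD of three experiments, each performed in triplicate.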
The subject of data set [14] is Liver microsomes. The experiment in a line: Metabolic stability in rat liver microsomes assessed as retention time at 100 uM by UPLC-MS analysis in presence of beta-NADPH. It counts as ADME, Microsome. In outline:
as §1
For orientation: Microsomes from liver hold many membrane-bound enzymes, among them those of drug oxidation.

The target in data set [15] is Vesicular acetylcholine transporter (Rattus norvegicus, UniProt Q62666). Kind of data set: Displacement of (-)-[3H]-vesamicol from rat VAChT transfected in rat PC12 cells after 120 mins by competitive binding assay. Format: cell-based, PC-12. In a few lines: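 Membrane homogenates from PC12 cells stably expressing rat VAChT, with 1 nM (−)-[3H]vesamicol, test ligand at 10⁻¹¹–10⁻⁵ M, in 50 mM Tris-HCl pH 7.4, 120 min at room temperature. Nonspecific binding was defined with 10 μM (−)-vesamicol. Ki from Cheng–Prusoff; mean of two experiments, each in triplicate.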

Data set [16] is described as follows: Metabolic stability in ICR mouse liver at 18.5 MBq, iv after 30 mins by HPLC analysis. Format: ADME, organism-based. The settings on record: read-out: Stability. In outline:
(§2)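 Male ICR mice given radiotracer iv (18.5 MBq, 0.2 mL), killed at 30 min. Brain and liver were homogenized in ice-cold PBS (0.01 M, pH 7.4) and extracted with ice-cold MeCN. Supernatants were filtered, concentrated and analysed by radio-HPLC on a C18 column, acetonitrile/water with 0.1% TFA (45:55), 1 mL/min.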

Data set [17] relates to Brain. The experiment in a line: Metabolic stability in ICR mouse brain at 18.5 MBq, iv after 30 mins by HPLC analysis. It counts as ADME, organism-based. The note with it: in vivo, 0.5 h. In outline: as §2
For data set [18], the system named is Liver. Kind of data set: Metabolic stability in ICR mouse liver assessed as retention time at 18.5 MBq, iv by HPLC analysis. It counts as ADME, organism-based. The note with it: in vivo. In outline: as §2
A short description of data set [19]: Ratio of drug uptake from mouse brain to blood after 30 mins. Format: ADME, tissue-based. The note with it: brain and blood. In outline: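 Male ICR mice (n = 5 per time point) received an intravenous saline solution of the radiotracer (370 kBq, 0.1 mL). They were decapitated at 2, 30, 60 and 120 min. Brain, blood and other organs were weighed and γ-counted against diluted injectate aliquots, decay-corrected, and expressed as %ID/g of wet tissue (mean, SD). The brain/blood ratio is given at each time.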

Data set [20] deals with Brain. The experiment in a line: Biodistribution in iv dosed CD1 mouse brain after 30 mins in presence of haloperidol relative to control. It counts as ADME, organism-based. The settings on record: in vivo, 0.5 h.
Data set [21] deals with 3-beta-hydroxysteroid-Delta(8),Delta(7)-isomerase (Homo sapiens, UniProt Q15125). The experiment in a line: Binding affinity to EBP (unknown origin).
3-beta-hydroxysteroid-Delta(8),Delta(7)-isomerase, sequence (Q15125 whole entry): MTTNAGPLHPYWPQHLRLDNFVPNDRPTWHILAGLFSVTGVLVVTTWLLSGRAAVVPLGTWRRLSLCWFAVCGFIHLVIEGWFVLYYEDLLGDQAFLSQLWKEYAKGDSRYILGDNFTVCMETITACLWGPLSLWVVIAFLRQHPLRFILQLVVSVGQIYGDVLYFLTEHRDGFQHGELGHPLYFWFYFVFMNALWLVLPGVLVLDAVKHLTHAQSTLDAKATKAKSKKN

T1 sequence (Q99720 whole entry): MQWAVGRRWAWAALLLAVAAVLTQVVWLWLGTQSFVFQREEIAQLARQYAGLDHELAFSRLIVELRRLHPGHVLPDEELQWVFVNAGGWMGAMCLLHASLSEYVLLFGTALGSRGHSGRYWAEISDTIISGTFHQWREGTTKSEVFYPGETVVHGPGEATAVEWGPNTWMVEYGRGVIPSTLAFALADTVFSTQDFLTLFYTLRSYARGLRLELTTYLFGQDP
Sigma non-opioid intracellular receptor 1 (Rattus norvegicus, UniProt Q9R0C9), sequence (Q9R0C9 whole entry): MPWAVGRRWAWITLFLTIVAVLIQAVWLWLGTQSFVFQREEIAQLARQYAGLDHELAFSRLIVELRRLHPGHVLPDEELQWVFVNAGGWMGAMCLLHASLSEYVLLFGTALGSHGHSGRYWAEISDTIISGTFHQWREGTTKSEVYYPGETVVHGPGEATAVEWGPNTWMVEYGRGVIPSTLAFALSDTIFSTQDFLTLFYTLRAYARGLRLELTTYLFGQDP
Vesicular acetylcholine transporter, sequence (Q62666 whole entry): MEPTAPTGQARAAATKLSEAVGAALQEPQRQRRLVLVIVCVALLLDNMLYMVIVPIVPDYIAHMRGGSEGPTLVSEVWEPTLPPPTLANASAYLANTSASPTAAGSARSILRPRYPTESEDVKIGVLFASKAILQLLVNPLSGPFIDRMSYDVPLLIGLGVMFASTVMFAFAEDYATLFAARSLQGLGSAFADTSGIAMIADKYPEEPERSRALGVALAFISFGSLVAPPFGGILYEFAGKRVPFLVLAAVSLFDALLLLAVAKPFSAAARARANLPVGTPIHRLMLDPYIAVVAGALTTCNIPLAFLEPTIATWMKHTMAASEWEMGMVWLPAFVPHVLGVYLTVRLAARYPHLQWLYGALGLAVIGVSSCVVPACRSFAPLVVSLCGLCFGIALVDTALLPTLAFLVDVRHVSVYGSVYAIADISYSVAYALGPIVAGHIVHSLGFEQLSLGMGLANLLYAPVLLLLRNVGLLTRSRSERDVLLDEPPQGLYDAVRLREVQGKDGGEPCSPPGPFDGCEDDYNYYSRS

In [1], `N#Cc1ccc(OCC2CCN(CCC[18F])CC2)cc1` returned a Ki of 0.0043 µM.

In data set [2], `O=C(CCCN1CCC(O)(c2ccc(Cl)cc2)CC1)c1ccc(F)cc1` [HALOPERIDOL] yielded an inhibition constant Ki of 0.0207 µM.

With `N#Cc1ccc(OCC2CCN(C/C=C/[123I])CC2)cc1`, the Ki in data set [1] is 0.00067 µM.

`[125I]c1ccc(CN2CCC3(CC2)OCc2ccccc23)cc1`: the logD in [3] worked out at 3.06. In [4], this compound gave a Drug uptake of 5.28 % ID/g.

As for `N#Cc1ccc(OCC2CCN(C/C=C/I)CC2)cc1`, the Ratio Ki in data set [5] (tested as the 123I-labelled form) was found to be 58.

Turning to `OCc1ccccc1C1(O)CCN(Cc2ccc(OCCF)cc2)CC1`, in [6], the Retention_time is reported as 1.42 min.

With `[18F]CCC1OC2(CCN(Cc3ccccc3)CC2)c2ccccc21` (centres undefined), the Kp at 2 h in data set [7] was 18.8. Moreover, the Drug uptake was 62% in data set [8] and 3.88 % ID/g in data set [9].

Turning to `N#Cc1ccc(OCC2CCN(CCCF)CC2)cc1`, the Ratio Ki in data set [5] (tested as the 18F-labelled form) came out at 33.

On to `FCCOc1ccc(CN2CCC3(CC2)OCc2ccccc23)cn1`, for which the values for the inhibition constant Ki in [10] and in data set [2] were 0.0023 µM and 0.327 µM, respectively. The Ratio Ki in data set [11] was 142.

In the case of `Ic1ccc(CN2CCC3(CC2)OCc2ccccc23)cc1`, the Ki was determined as 0.00275 µM in data set [10], 0.34 µM in data set [12], 0.34 µM in [2] and 0.00275 µM in [13]. Further, in data set [11], the Ratio Ki was determined as 123.

Consider `FCCOc1ccc(CN2CCC3(CC2)OCc2ccccc23)cc1`, for which the values for the Ki in [10], in data set [2] and in data set [15] were 0.00079 µM, 0.277 µM and 0.631 µM, respectively. Further, the Retention_time in data set [14] was determined as 1.82 min. In addition, the Ratio Ki in [11] was found to be 350.

In the case of `FCCOCCOc1ccc(CN2CCC3(CC2)OCc2ccccc23)cc1`, the inhibition constant (Ki) in [10] was determined as 0.0529 µM; in data set [2], 0.86 µM. In addition, in data set [11], the Ratio Ki was 16.

On to `FCCOCCOCCOc1ccc(CN2CCC3(CC2)OCc2ccccc23)cc1`, for which the inhibition constant Ki in data set [10] stood at 0.0375 µM; in [2], 0.592 µM. For the same compound, the Ratio Ki in data set [11] is 16.

Regarding `OCc1ccccc1C1(O)CCN(Cc2ccc(OCC[18F])cc2)CC1`, the remaining at 0.5 h in data set [16] amounted to 26.9%. Further, the Stability entry in data set [17] is “Unstable”. Also, in [18], the Retention_time was found to be 4.68 min.

As for `Oc1ccc(CN2CCC3(CC2)OCc2ccccc23)cc1`, in data set [6], the Retention_time came out at 1.74 min.

For the compound `COc1ccc(CN2CCC3(CC2)OCc2ccccc23)cc1`, the inhibition constant (Ki) in data set [10] came to 0.0017 µM; in [2] it was 0.276 µM. In addition, the Ratio Ki in data set [11] was found to be 162.

Take `COc1cc(CCN2CCN(CCCc3ccccc3)CC2)ccc1O[11CH3]`: the concentration ratio (Kp) at 0.5 h in data set [19] stood at 11.6. Also, the Drug uptake in data set [9] worked out at 3.61 % ID/g; in [20], 60%.

Regarding `COc1ccc(CCN2CCN(CCCc3ccccc3)CC2)cc1OC` [[11C]SA4503], the Ki in [21] worked out at 0.00172 µM. This counts as single-digit nanomolar.

Take `Fc1ccc(CN2CCC3(CC2)OCc2ccccc23)cc1`: the results for the Ki in data set [10] and in [2] were 0.00058 µM and 0.106 µM, respectively. Further, the Ratio Ki in [11] was 182.

These data come from ChEMBL document CHEMBL2346503, “Synthesis and evaluation of novel (18)F-labeled spirocyclic piperidine derivatives as σ1 receptor ligands for positron emission tomography imaging” (J Med Chem, 2013).
